The list is not random: actives were taken first. Their share in the collection is about 2.9%.
CHO-K1 Ca antag: M1 antagonist counterscreen hit in parental CHO-K1 cells. ATP-induced calcium, Fluo-8 fluorescence. inhibition, % at 3 µM. 360,000 compounds, 0.6% hits. AID 602250;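 active = inhibition above a per-plate cutoff, the plate's mean sample inhibition plus 3 SD, cut at about 24% in these data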;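 also: 0% = DMSO plus EC80 ATP and 100% = DMSO alone without ATP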
CHO parental Ca: counter-screen for OX1R antagonists: effect in parental CHO cells. parental CHO-K1, ATP-induced calcium, Fluo-8 fluorescence. inhibition, % at 5.6 µM. 330,000 compounds, 0.63% hits. AID 463079;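 active = inhibition above that plate's mean sample inhibition plus 3 SD, cut at about 26% in these data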;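 also: 0% = ATP-challenged DMSO wells and 100% = DMSO wells without ATP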
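Test system: parental CHO cells; detection: calcium-sensitive Fluo-8 fluorescence; evaluation: percent inhibition of calcium signal; also added: ATP as calcium-mobilizing challenge; repeats: one well per compound; control set: ATP-challenged DMSO wells low, unchallenged DMSO wells high; compound: single nominal dose of 5.6 µM per compound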
CHO-K1 Ca PAM: M1 PAM counterscreen hit in parental CHO-K1 cells | ATP EC20, Fluo-8 calcium fluorescence; 0% at ATP EC20, 100% at ATP max | 360,000 compounds, 0.02% hits | activation, % at 3 µM;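 active = activation above the run cutoff, the mean activation of all test compounds plus 3 SD, cut at about 40% in these data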;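 also: peak over basal fluorescence ratio in a 140 s read after ATP addition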
CHO-K1 Ca ag: counter-screen for M1 agonists: effect in parental CHO-K1 cells. Fluo-8 calcium fluorescence; scaled to maximal ATP response, vehicle zero. activation, % at 3 µM. 360,000 compounds, 0.48% hits; in the data active = activation above about 15%;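 also: untransfected CHO-K1 host cells lacking M1 receptor as counterscreen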
OX1R antag-1: human HCRTR1 antagonism | O43613 | CHO/OX1R cells, Fluo-8 calcium fluorescence, orexin A | inhibition, % at 5 µM | 330,000 compounds, 0.43% hits | AID 434989;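 active = inhibition above its plate's threshold, mean inhibition of all tested compounds on the plate plus 3 SD, cut at about 37% in these data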;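 also: 0% = orexin A challenge wells and 100% = SB-334867-A antagonist wells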
Target sequence (O43613 whole entry, looked up): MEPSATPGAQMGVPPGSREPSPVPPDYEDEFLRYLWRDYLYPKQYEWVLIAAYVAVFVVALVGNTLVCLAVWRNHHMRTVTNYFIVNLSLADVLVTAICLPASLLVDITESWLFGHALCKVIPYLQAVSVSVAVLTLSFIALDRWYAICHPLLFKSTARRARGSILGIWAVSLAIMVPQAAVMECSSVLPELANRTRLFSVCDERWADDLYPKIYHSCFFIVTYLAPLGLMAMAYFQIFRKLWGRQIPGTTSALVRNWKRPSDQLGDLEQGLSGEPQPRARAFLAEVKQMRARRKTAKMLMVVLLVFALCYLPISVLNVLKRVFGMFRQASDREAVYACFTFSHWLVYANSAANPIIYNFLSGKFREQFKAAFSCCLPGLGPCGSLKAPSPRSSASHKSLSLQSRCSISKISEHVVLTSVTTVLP
OX1R antag-2: blocks the human orexin 1 receptor; O43613; OX1R-expressing cells, FRET antagonist read-out; inhibition, % at 6.6 µM; 330,000 compounds, 1.8% hits; in the data active = inhibition mostly above about 38%, no sharp cut-off; inactive = mostly below about 40%;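 also: 0% = agonist challenge alone and 100% = reference antagonist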
* marks the source's active call; other numbers are inactive results; . = no result given.

SMILES	CHO-K1 Ca antag	CHO parental Ca	CHO-K1 Ca PAM	CHO-K1 Ca ag	OX1R antag-1	OX1R antag-2
COc1c(C)cc(C(O)c2ncc(-c3ccc(Cl)cc3)[nH]2)cc1C (centres undefined)	-9	.	17	4	.	.
N#CC1=C(N)Oc2cc(O)c(Cl)cc2C1c1ccccc1F (centres undefined)	-7	30*	-6	2	21	28
Cc1cc2cc(OCC(=O)O)ccc2n1C	-2	-2	12	0	-7	59*
CCCCN(C(=O)CSc1ncnc2sccc12)c1c(N)n(Cc2ccccc2)c(=O)[nH]c1=O	-11	-18	9	0	-18	22
CCOCCCNC(=O)CN1C(=O)/C(=C\c2ccc(C)cc2)Sc2ccccc21	2	-26	-2	4	4	60
COc1c(Cl)cnn(-c2ccc(Cl)c(Cl)c2)c1=O	-6	-24	26	17*	-31	19
CC(C)=CCC/C(C)=C/CNC(=O)C[C@H]1C[C@H](C(=O)N(C(C)C)C(C)C)[C@@]2(C)c3[nH]c4cc(CCC(=O)N(C)C)ccc4c3CCN2C1=O	-12	-10	14	0	22	10
CN(c1ccc(C(=O)NCCSCc2ccccc2)cc1)S(=O)(=O)c1ccccc1	24*	-12	-9	0	-8	22
CCOC(OCC)c1cn(Cc2ccc(C(=O)c3ccccc3)cc2)nn1	6	44*	4	4	4	33
Cn1c(C(=O)N2CCN(c3nc4ccccc4s3)CC2)cc2sccc21	-16	-12	13	1	-10	23
CC(C)CN(C(=O)CCNC(=O)c1ccc([N+](=O)[O-])cc1)C1CCS(=O)(=O)C1 (centres undefined)	-7	-13	-10	0	-12	35
O=c1[nH]c(=O)n(C2OC(CO)C(O)C2O)cc1Br (centres undefined)	-10	-2	17	1	-10	14
CCNc1nc(OC)nc(Oc2ccc(=O)n(-c3ccccc3)n2)n1	24*	-11	-4	-1	-9	11
COc1ccccc1N1N=C(c2ccc([N+](=O)[O-])cc2)CC1c1ccccc1 (centres undefined)	18	55*	2	8	58*	7
Cc1cc(C(=O)N2CCC2(C)C(=O)Nc2cccc3ccccc23)nn1C (centres undefined)	-5	.	7	1	.	.
O=C(Nc1ccccc1)Nc1nc(-c2ccc(F)c(F)c2)cs1	20	27	-5	16*	12	-3
CCC(=O)N1CCCc2cc(S(=O)(=O)N3CCN(c4ncccn4)CC3)ccc21	24*	-6	1	0	-11	6
CCCCC(=O)N(C)c1c(CC)nc2c(OCC(=O)c3ccc(Cl)cc3Cl)cccn12	-8	.	18	1	.	.
CCc1nc2ccc(C(=O)Nc3nnc(C)s3)cc2nc1CC	10	-20	9	0	-14	16
Cc1cc(C)c(C2=Nn3c(C)nnc3SC2C)cc1C (centres undefined)	-12	1	19	2	-1	14
Cc1cccc(S(=O)(=O)C(C#N)c2nc3ccccc3nc2N2CCCC2)c1 (centres undefined)	27*	-8	-9	0	-9	16
Cc1ccccc1C(=O)N1CCN(c2ccc(NC(=S)NC(=O)c3ccco3)cc2)CC1	6	7	2	15*	3	2
O=c1c2cc([N+](=O)[O-])ccc2nc2n1CCCC2	-6	7	7	1	-16	69*
CCCCCCCCC[n+]1cccc2c3ccccc3ccc21	20	86*	2	3	94*	76
CC(C)(C)c1cc[n+](-c2[nH]c(=O)sc2/C=N/N=C(\[O-])c2cccnc2)cc1	9	-11	5	13	-6	58*
SMILES	CHO-K1 Ca antag	CHO parental Ca	CHO-K1 Ca PAM	CHO-K1 Ca ag	OX1R antag-1	OX1R antag-2
CC(=O)c1cccc(OCc2cc(C(=O)N3C[C@H]4CC[C@H]3C4)no2)c1	-1	-12	1	1	-6	5
Fc1ccc(CNC(=S)Nc2cccc(Cl)c2)cc1	10	41*	1	13	15	13
CCN(CC)CC#CCC(O)(c1ccccc1)C1CCCCC1 (centres undefined)	19	-20	-6	16*	-15	-9
CCCCCCCCCCCCCCCC[n+]1cccc(C(=O)N(CC)CC)c1	-11	57*	15	0	42	26
Cc1ccc(CN2CCC(c3cc(-c4ccc(Cl)cc4)n[nH]3)CC2)cc1	4	6	-6	16*	-25	-2
COc1ccc(Cl)cc1C(=O)NNC(=O)CNC(=O)c1ccco1	-10	-8	20	1	3	6
O=C1c2ccccc2-c2nnc(-c3ccc(O)cc3)cc21	-1	-9	12	1	4	4
COC(=O)CCN(C(=O)c1cc([N+](=O)[O-])cc([N+](=O)[O-])c1)c1ccccn1	12	1	-12	0	-17	66*
CC(CCc1ccccc1)NS(=O)(=O)c1ccccc1F (centres undefined)	-7	2	-3	0	-24	6
CCOC(=O)C1=C(O)CSC1=Nc1ccccc1	8	-9	1	-1	-21	20
COc1ccc(CN(C)Cc2cc(=O)oc3cc(C)c(C(C)C)cc23)cc1OC	-15	-20	-19	0	-32	29
COc1cc2cc(C(=O)NCCc3c[nH]c4ccccc34)c(N)nc2cc1OC	22	.	-10	19*	.	.
COc1ccc(-c2csc(C(O)c3ccc(OC)cc3)n2)cc1 (centres undefined)	-7	.	-4	10	.	.
CN(CCO)S(=O)(=O)c1ccc2c(c1)C(=NNC(N)=O)c1cc(S(=O)(=O)N(C)CCO)ccc1-2	-8	0	4	0	8	20
CC(=O)c1ccc(NC(=O)/C(Cl)=C/c2ccccc2)cc1	-11	42*	26	1	-8	18
N#Cc1ccsc1NC(=O)CCc1ccccc1	-10	-1	16	1	-21	10
COc1ccccc1N(C(C)=O)C1=C(Cl)C(=O)c2ccccc2C1=O	15	.	-3	3	.	.
Cc1ccnc(NCc2ccc(Cl)cc2)c1	-13	-16	26	4	-28	1
CC(C)c1ccc(OCC(O)CNC(C)c2ccccc2)cc1 (centres undefined)	-8	-7	24	21*	-17	9
CC(=O)c1c(C)[nH]c(C(=O)OCC(=O)Nc2ccc(Cl)cc2[N+](=O)[O-])c1C	37*	12	-8	13	8	57
